Out of some 290,000 compounds screened, about 1,600 (0.55%) were called active. The sample holds actives, similar compounds and a random draw of the others, so the mix is not that of the screen. Unmarked numbers belong to inactive results.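 How the source made its calls: active means inhibition above the mean of all tested compounds plus 3 SD, set per campaign (cut at about 35% in these data); inactive means the rest.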

The test deals with Hepatitis C virus NS3 helicase. Kind of test: HCV NS3 DNA unwinding blockers – biochemical, Cy5 molecular beacon fluorescence, primary screen (AID 1800).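 Further: 0% = DMSO wells and 100% = thioflavine S control wells.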 The following applies: at 10.9 µM, hits give high values. In a few lines:
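assay system = NS3 helicase fragment of HCV | buffer or medium = MOPS pH 6.5, MgCl2, DTT, Tween20, BSA | timing = 60 min unwinding reaction at 25 °C after ATP addition | signal = Cy5 beacon fluorescence read at start and 1 h | read-out basis = % inhibition of unwinding | control set = low DMSO, high thioflavine S at 110 µM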
Regarding `CCNC(=O)N1CCCC(C(=O)c2ccc(-c3ccccc3)cc2)C1` (centres undefined), the inhibition is -0.46%.

Turning to `CCN(CCCNC(=O)c1ccc2c(c1)NC(=O)CN2C)c1cccc(C)c1`, the inhibition was 2.74%.

Regarding `CN(C)[C@@H]1C(=O)C(C(N)=O)=C(O)[C@@]2(O)C(=O)C3=C(O)c4c(O)ccc(Cl)c4[C@@H](O)[C@H]3C[C@@H]12`, the inhibition was 39.9% (active).

With `CCC(NC(=O)C1CCCC1)c1ccc(C)cc1` (centres undefined), the inhibition is 1.79%.

Turning to `COc1cc(CN2CCC(C(N)=O)CC2)ccc1OCc1ccccc1`, the inhibition was -5.96%.

For the molecule `COc1ccc(NC(=O)CSc2ccc(-c3ccco3)nn2)c(OC)c1`, the inhibition was 36.8% (active).

As to `CC(=O)NN1C(=O)c2ccccc2NC1c1ccccc1` (centres undefined), the inhibition is -4.55%.

Take `Cc1cccc(CCNS(=O)(=O)c2ccc(S(=O)(=O)NC3CCCC3)cc2)c1`: the inhibition is -9.33%.

Regarding `CC1(C)CC(=O)c2c(n(S(=O)(=O)c3ccccc3)c3ccc(NS(=O)(=O)c4ccccc4)cc23)C1`, the inhibition is -3.21%.

Turning to `O=C(CCCN1C(=O)/C(=C\c2ccccc2)SC1=S)Nc1ccccc1O`, the inhibition is -2.1%.

Turning to `COc1ccc(-c2ocnc2C(=O)Nc2ccc3c(c2)CCC3)cc1`, the inhibition is -14.4%.

In the case of `CC(C)(COC(=O)Nc1ccccc1)COC(=O)Nc1ccccc1`, the inhibition was -7.99%.

Consider `COc1cc2c(cc1OC)CN(CC(=O)Nc1ccc(F)cc1)CC2`, for which the inhibition was -2.51%.

With `CC(C)=N/N=C1/NC(=O)C(Cc2ccccc2)S1` (centres undefined), the inhibition was 12.1%.

As to `CCOc1ccc(CN2CCNC(=O)C2CC(=O)NCCCC2CCCC2)cc1` (centres undefined), the inhibition is -18.7%.

`CN(C)c1ccnc2sc3c(=O)n(-c4ccc(Cl)cc4)cnc3c12`: the inhibition was 3.7%.

As for `O=C(CNc1cccc(S(=O)(=O)N2CCCCC2)c1)Nc1ccccc1F`, the inhibition is -2.03%.

`COc1ccc(-n2ncc3c(SCC(=O)NNC(C)=O)ncnc32)cc1`: the inhibition is 5.53%.

For `CCOC(=O)c1nnn(-c2nc(OC)nc(N(C)C)n2)c1-c1ccccc1`, the inhibition was 39.7% (active).

In the case of `CC(=O)N/N=C/c1cc2c(cc1[N+](=O)[O-])OCO2`, the inhibition is 3.66%.

Regarding `O=C(CSc1nnc(Nc2ccccc2)s1)Nc1cccnc1Cl`, the inhibition is 4.07%.

Take `COC(=O)c1cc(S(=O)(=O)N2CCC(C(N)=O)CC2)oc1C`: the inhibition is 4.32%.

For the molecule `CCOc1ccc(N(C(=O)c2snc(C(N)=O)c2N)C(C(=O)NCC2CCCO2)c2c[nH]c3ccccc23)cc1` (centres undefined), the inhibition is -29.3%.

For `CC(OC(=O)c1ccccc1N1C(=O)C2C3CCC(C3)C2C1=O)C(=O)c1ccccc1` (centres undefined), the inhibition was 1.1%.

For the molecule `Cc1ccc(NC(=O)[C@H](Cc2ccccc2)NC(=O)C2CCNCC2)cc1`, the inhibition is -12.4%.

As to `COCCN1CCn2c(nc3cc(NS(C)(=O)=O)ccc32)C1`, the inhibition is -2.65%.

`Cc1ccccc1NC(=O)CN1C(=O)N/C(=C\c2cccn2-c2cccc(C(=O)O)c2)C1=O`: the inhibition is 21.8%.

As for `Cc1nn2c(c1-c1ccccc1)N=C(c1ccco1)CC2c1ccccc1` (centres undefined), the inhibition was 39.1% (active).

As for `COc1cc(-c2nn3c(-c4cccc(C)c4)nnc3s2)cc(OC)c1OC`, the inhibition is 12.9%.

As to `Cc1ccc(C2=N/C(=C\c3ccc(OS(=O)(=O)c4ccc(C)cc4)cc3)C(=O)O2)cc1`, the inhibition is 40.6% (active).

For the molecule `Cc1ccc2nc(N3C(=O)C(O)=C(C(=O)c4ccco4)C3c3cccc(O)c3)sc2c1` (centres undefined), the inhibition is 25.4%.

Turning to `O=c1c(-c2ccccc2Cl)c[nH]n1-c1ccccc1`, the inhibition is 3.07%.

As to `O=C(CN1CCN(c2ccc(O)cc2)CC1)Nc1cc(S(=O)(=O)N2CCOCC2)ccc1Cl`, the inhibition was 13.6%.

`Nc1ccc2nc3c(=O)[nH]c(=S)[nH]c3nc2c1`: the inhibition was 80.4% (active).

As for `O=C(c1cccc(C(=O)N2CCN(c3ccc(F)cc3)CC2)c1)N1CCN(c2ccc(F)cc2)CC1`, the inhibition was -2.81%.

Regarding `CCOc1ccc(N(C)S(=O)(=O)c2cnc[nH]2)cc1`, the inhibition was 4.43%.

For `O=C(CSC(=S)N1CCCCC1)c1c(F)cccc1F`, the inhibition was 4.19%.

As to `NC(=O)C1CCN(CC(O)CSc2ccc(F)cc2)CC1` (centres undefined), the inhibition was 3.59%.

Consider `O=C(C1=C(O)C(=O)N(Cc2ccccc2)C1c1cccnc1)c1ccco1` (centres undefined), for which the inhibition was -5.86%.

Turning to `CCOC(=O)/C=c1\s/c(=C\c2ccc(C#N)cc2)c(=O)n1CC(=O)Nc1cccc(C)c1C`, the inhibition is 12.5%.

As for `Nc1c(Cl)cc(-c2csc(N3CCCC3c3nc4cc(Cl)c(Cl)cc4n3CCOCCO)n2)cc1Cl` (centres undefined), the inhibition is -4.48%.

Take `COc1cccc(NCCC(=O)c2cccc([N+](=O)[O-])c2)c1`: the inhibition is 2.63%.

For the molecule `O=C(N/N=C/c1ccco1)c1ccc(NC(=O)C2CC2)cc1`, the inhibition was 2.86%.

On to `CCn1cc(C(=O)OCC(=O)Nc2cccc(C)c2)c(=O)c2ccc(C)nc21`, for which the inhibition is 4.57%.

As for `O=C(NNc1ccccn1)c1ccc(Cl)nc1`, the inhibition is -0.49%.

On to `Cc1cc(C)c2nc(-c3ccco3)cc(C(=O)O)c2c1`, for which the inhibition was 37.2% (active).

For `CSc1nc2ccccc2c(=O)n1Cc1ccc(F)cc1`, the inhibition was -9.76%.

`O=[N+]([O-])c1ccc2c(c1)Nc1nc3ccccc3nc1N2`: the inhibition was 3.43%.

In the case of `CCOc1ccc(C2C3=C(CCCC3=O)N(CC(=O)O)C3=C2C(=O)CCC3)cc1`, the inhibition is 59.8% (active).

As to `CN1C/C(=C/c2cccs2)C(=O)/C(=C\c2cccs2)C1`, the inhibition is 9.92%.

As to `O=C(Nc1ccccc1)C1CCN(C(=O)c2ccc(Br)cc2)CC1`, the inhibition is -8.93%.

For the molecule `O=S(=O)(NC1CC1)c1ccc(Cl)cc1`, the inhibition was 4.09%.

For `O=C(Oc1ccc(F)cc1)N1CCOCC1`, the inhibition was 4.09%.

As to `COc1ccc(C2/C(=C(/O)c3ccccc3)C(=O)C(=O)N2C)c(OC)c1` (centres undefined), the inhibition is 3.37%.

As to `Cc1cc(C)c2oc(C(=O)Nc3ccc(S(=O)(=O)Nc4nccc(C)n4)cc3)cc(=O)c2c1`, the inhibition was -10.1%.

As for `COc1ccc(/C=C(/NC(=O)c2ccco2)C(=O)Nc2ccc(C(C)=O)cc2)cc1`, the inhibition was 2.61%.

As for `Fc1cccc(Cl)c1CSc1ccc(-c2ccco2)nn1`, the inhibition is 5.94%.

As to `Cc1ccc(S(=O)(=O)NCCCn2ccnc2)cc1C(=O)NC(C)C`, the inhibition is -0.51%.

On to `Cc1ccc(S(=O)(=O)NCCSc2ccccc2)cc1[N+](=O)[O-]`, for which the inhibition was -4.6%.

As to `CC(NS(=O)(=O)c1ccc(OCC(=O)N2CCCC2)cc1)c1ccccc1` (centres undefined), the inhibition was -5.83%.

On to `COc1cc(C2C(C(=O)c3ccco3)=C(O)C(=O)N2c2cc(C)on2)ccc1OCc1ccccc1` (centres undefined), for which the inhibition is 43.6% (active).

Take `O=C(C1=C(O)C(=O)N(Cc2ccccc2)C1c1ccco1)c1ccco1` (centres undefined): the inhibition is 17.3%.

For the molecule `O=C(CC1C(=O)NCCN1C(=O)c1ccc([N+](=O)[O-])cc1)Nc1cccc(Cl)c1` (centres undefined), the inhibition is -5.86%.

For `O=C(CCl)NNc1cccc(Cl)n1`, the inhibition is 60.9% (active).

With `CC(=O)O[C@H]1c2ccccc2-c2ccccc2[C@@H]1OC(C)=O`, the inhibition was 13.1%.

In the case of `COc1ccc(S(=O)(=O)N2CCSCC2)cc1`, the inhibition is 9.62%.

Turning to `O=[N+]([O-])c1cc(Cl)cc(/C=N/NC(=S)Nc2cc(S(=O)(=O)N3CCOCC3)ccc2Cl)c1O`, the inhibition was 40.4% (active).

On to `CN(Cc1ccc(F)cc1)C(=O)COc1ccc2ccccc2c1`, for which the inhibition is -17.8%.

On to `Brc1ccccc1C1Nc2cccc3cccc(c23)N1`, for which the inhibition was 53.8% (active).

In the case of `COCCNC(=O)Nc1ccc2nc(-c3ccco3)c(-c3ccco3)nc2c1`, the inhibition is 42.2% (active).

Regarding `CCOc1ccc(C(C(=O)NCCOC)N(CCOC)C(=O)CCC(=O)Nc2ccccn2)cc1` (centres undefined), the inhibition is 38.9% (active).

With `CC(=O)c1ccc(N2CCN(S(=O)(=O)c3ccc4c(c3)CC(=O)N4C)CC2)cc1`, the inhibition was 26.3%.

Regarding `Cc1cccc(N2CCN(C(C)C(=O)N3CCc4ccccc43)CC2)c1C` (centres undefined), the inhibition was -14.8%.

In the case of `O=C(N/N=C/c1cc(Cl)cc([N+](=O)[O-])c1O)C(O)(c1ccccc1)c1ccccc1`, the inhibition was 24.1%.

As for `Cc1ccc(S(=O)(=O)N/N=C\c2cc3c(cc2[N+](=O)[O-])OCO3)cc1`, the inhibition was 54.2% (active).

Take `COc1cc(/C=C2/C(=O)NN(c3ccc(F)cc3)C2=O)cc([N+](=O)[O-])c1O`: the inhibition was 15.7%.

In the case of `CCOCCCN(C)C1CCN(C(=O)c2oc3ccccc3c2NC(=O)COc2cccc(C)c2)CC1`, the inhibition is -20.2%.

Regarding `CC(=O)C1=C(O)C(=O)N(c2ccc(Br)cc2)C1c1ccc([N+](=O)[O-])cc1` (centres undefined), the inhibition was 36% (active).

As to `COc1ccc(NC(=O)CCN2C(=O)/C(=C/c3ccc4c(c3)OCO4)SC2=S)cc1`, the inhibition was -4.44%.

On to `O=C(c1cccc(-n2cccc2)c1)N1CCN(S(=O)(=O)c2ccc(F)cc2)CC1`, for which the inhibition was 77% (active).

On to `O=Cc1c(NCCc2cccc(F)c2)c2ccccc2[nH]c1=O`, for which the inhibition was 0.14%.

Consider `COc1ccc(CN(C)C(C)C(=O)NC2CCCc3ccccc32)cc1` (centres undefined), for which the inhibition is -16.3%.

As for `Cc1[nH]n(-c2cccc(Cl)c2)c(=O)c1-c1ccc(Cl)cc1`, the inhibition was 1.96%.

Turning to `CCc1cc2c(=O)n(-c3ccccc3)c(SCC(=O)O)nc2s1`, the inhibition was 5.68%.

Regarding `O=C(c1ccco1)N1CCN(C(=S)Nc2cc(F)cc(F)c2)CC1`, the inhibition was -5.92%.

For `CNc1nnc(-c2ccco2)s1`, the inhibition is -1.81%.

For the molecule `CCOc1cc(-c2noc(CCCC(=O)NC3CCCCC3)n2)ccc1OC`, the inhibition was -0.34%.

As to `CC(C)CNC(=O)C(=O)Nc1ccc(N(C)C)cc1`, the inhibition was -3.21%.

`O=C(O)C(c1ccccc1)N1C(=O)/C(=C\c2ccc(-c3cccc(Cl)c3)o2)SC1=S` (centres undefined): the inhibition is 8.54%.

`O=C(CCc1ccccc1F)N1CCN(c2ccccc2)CC1`: the inhibition was 8.51%.

Consider `C#CCOc1ccc(/C=C2/C(=O)NN(c3ccccc3)C2=O)cc1OC`, for which the inhibition was 27.8%.

Turning to `Cc1c(NC(=O)Nc2cccc([N+](=O)[O-])c2)c(=O)n(-c2ccccc2)n1C`, the inhibition is 4.3%.

`CCC(NC(=O)c1ccccc1NC(=O)c1ccccc1)C(=O)NNC(=O)CSc1nc2ccccc2o1` (centres undefined): the inhibition is -3.35%.

As for `COc1ccccc1C1/C(=C(/O)c2ccc(OC(C)C)cc2)C(=O)C(=O)N1c1cc(C)on1` (centres undefined), the inhibition was 43.1% (active).

Values taken from PubChem BioAssay AID1800 (The Scripps Research Institute Molecular Screening Center, 2009).
